Results published in ChEMBL document CHEMBL4699638, “A Multipronged Approach Establishes Covalent Modification of β-Tubulin as the Mode of Action of Benzamide Anti-cancer Toxins” (J Med Chem, 2020).
The source made the active and inactive calls. The calls are words filed in the database; no cut-off is given here.

Key:
518T2 [1] = assay: Binding affinity to beta-tubulin in mouse 518T2 cells measured after 1.5 hrs using Alexa Fluor 532 dye by copper-mediated click reaction based SDS PAGE analysis; format: cell-based
Outline: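 Competition format in 518T2 murine SCLC cells, 1 million per well in DMEM with 5% FBS. Analogs in DMSO (100 nM to 50 μM) were dispensed first and cells plated onto them. Next day alkyne probe 24 (5 μM) was added for 1.5 h at 37 °C, 5% CO2. EC50 was taken from displacement of the 50 kDa band.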

518T2 [2] = assay: Cell cycle arrest in mouse 518T2 cells assessed as increase in accumulation at G2/M-phase at 300 nM measured after 24 hrs by propidium iodide staining based flow cytometry; format: functional
Outline: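 518T2 murine SCLC cells were exposed for 24 h to compound (300 nM) or DMSO vehicle. Cell cycle distribution was then read by flow cytometry.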

[3] = (§1) Anticancer activity against mouse 319N1 cells assessed as reduction in cell viability measured after 72 hrs by celltiter-glo assay; format: functional, cell-based; details: 319N1, 72 h
Outline: (§2)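 Cells seeded in duplicate at 10,000 per well in DMEM with 5% FBS and incubated overnight. Compounds were then added as a 10-point dose response. After 72 h, viability was read by CellTiter-Glo luminescence, with the reagent diluted 1:1 in PBS/1% Triton-X. Values were normalized to DMSO-treated cells and IC50 was derived from curve fitting.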

518T2 [4] = assay: Binding affinity to beta-tubulin in mouse 518T2 cells at 0.1 to 50 uM measured after 1.5 hrs using Alexa Fluor 532 dye by copper-mediated click reaction based SDS PAGE analysis; format: cell-based; details: dose microM 0.1-50, time 1.5 hrs
Outline: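 Competition assay in 518T2 cells (1 million per well, DMEM with 5% FBS). Test analogs in DMSO were dispensed first at 100 nM to 50 μM and the cells plated onto them. The next day, alkyne probe (5 μM) was added for 1.5 h at 37 °C. Lysis was in 1% SDS HEPES buffer, followed by a click reaction with fluorescent azide, SDS-PAGE, and EC50 from displacement of the p50 band.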

319N1 [5] = assay: as §1; format: functional, cell-based; outline: as §2
518T2 [6] = assay: Binding affinity to beta-tubulin in mouse 518T2 cells at 0.05 to 50 uM measured after 1.5 hrs using Alexa Fluor 532 dye by copper-mediated click reaction based SDS PAGE analysis; format: cell-based; details: dose microM 0.05-50, time 1.5 hrs
Outline: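 518T2 cells were plated at 1 million per well in DMEM with 5% FBS. The next day, alkyne probe in DMSO was added at 50 nM to 50 μM for 1.5 h at 37 °C in 5% CO2. Cells were washed, lysed in 1% SDS buffer (50 mM HEPES pH 7.4, 10 mM KCl, 2 mM MgCl2, benzonase), click-reacted with Alexa Fluor 532 azide and resolved by SDS-PAGE fluorescence.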

518T2 [7] = assay: Binding affinity to beta-tubulin in mouse 518T2 cells measured after 1.5 hrs using diazo biotin azide dye by silver staining based based SDS PAGE analysis; format: cell-based
Outline: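 518T2 cells were grown at large scale (100 mg protein per condition) and treated with covalent or non-covalent alkyne probe. Lysates were clicked to 100 μM diazo biotin azide, acetone-precipitated, resolubilized in 4% SDS/PBS, and captured on streptavidin beads for 1 h at 25 °C. Eluates were run on silver-stained SDS-PAGE or analyzed by nano-LC-MS/MS (Orbitrap, HCD). Peptide abundance was normalized to the non-covalent probe sample.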

[8] = target: Tubulin beta-3 chain (Homo sapiens) (UniProt Q13509); assay: Binding affinity to recombinant human C-terminal His-tagged beta3-tubulin expressed in insect cells assessed as reduction in microtubule growth measured up to 30 mins by microscopic analysis; details: dose microM 1-10, time min <=30
Outline: (§3)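 Human αβ-tubulin (TUBA1B plus TUBB3 with cleavable C-terminal His-tag) was expressed in Tni insect cells. It was purified by Ni-affinity, TEV cleavage and anion exchange, then kept in BRB80 with 50 μM GTP. Growth was measured by DIC time-lapse at 30 °C on GMPCPP seeds in 144 mM PIPES pH 6.9 buffer with 1 mM GTP and 4% DMSO, over about 30 min. Compound was tested at 1, 5 and 10 μM; growth rates were measured per microtubule over two trials.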

[9] = target: Tubulin beta-3 chain (Homo sapiens) (UniProt Q13509); assay: Binding affinity to recombinant human C-terminal His-tagged beta3-tubulin expressed in insect cells assessed as reduction in microtubule growth by measuring microtubule growth rate at 1 uM measured up to 30 mins by microscopic analysis (reference value: 0.83 micrometer/min); details: time min <=30; outline: as §3
[10] = target: Tubulin beta-3 chain (Homo sapiens) (UniProt Q13509); assay: Binding affinity to recombinant human C-terminal His-tagged beta3-tubulin expressed in insect cells assessed as reduction in microtubule growth by measuring microtubule growth rate at 10 uM measured up to 30 mins by microscopic analysis (reference value: 0.83 micrometer/min); details: time min <=30; outline: as §3
Bos taurus [11] = species on record: Bos taurus; assay: Binding affinity to bovine brain beta-tubulin assessed as reduction in microtubule growth at 0.5 uM measured up to 30 mins by microscopic analysis; format: tissue-based; details: time min <=30
Outline: (§4)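 Microtubule growth from brain tubulin was imaged by time-lapse DIC microscopy at 30 °C on biotinylated GMPCPP seeds bound to neutravidin coverslips. Frames were taken every 50 ms and averaged in batches of 30; recordings ran about 30 min. Growth rates were quantified per microtubule.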

Bos taurus [12] = species on record: Bos taurus; assay: Binding affinity to bovine brain beta-tubulin assessed as reduction in microtubule growth at 1 uM measured up to 30 mins by microscopic analysis relative to control; design: scale not given: the % may be the effect or the level left; details: time min <=30; outline: as §4
[13] = target: Tubulin beta-3 chain (Homo sapiens) (UniProt Q13509); assay: Binding affinity to recombinant human C-terminal His-tagged beta3-tubulin expressed in insect cells assessed as reduction in microtubule growth up to 10 uM measured up to 30 mins by microscopic analysis; details: dose microM <=10, time min <=30; outline: as §3
518T2 [14] = assay: Inhibition of colony formation in mouse 518T2 cells harboring Tubb5 T238A mutant at 400 nM measured after 2 weeks by crystal violet staining based assay; format: functional, cell-based
Outline: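 518T2 cells were transfected with Cas9-sgRNA complexes targeting Tubb5 plus an oligonucleotide repair template encoding T238A, or a sham control. They were selected with compound at 400 nM for 2 weeks, and the plates were then stained with crystal violet to visualize resistant colonies.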

[15] = (§5) Anticancer activity against mouse 319N1 clone C cells assessed as reduction in cell viability measured after 72 hrs by celltiter-glo assay; format: functional, cell-based; details: 319N1, 72 h; outline: as §2
319N1 [16] = assay: Anticancer activity against Msh2-deficient mouse 319N1 cells assessed as reduction in cell viability measured after 72 hrs by celltiter-glo assay; format: functional, cell-based; outline: as §2
319N1 [17] = assay: Anticancer activity against mouse 319N1 clone A cells assessed as reduction in cell viability measured after 72 hrs by celltiter-glo assay; format: functional, cell-based; outline: as §2
319N1 [18] = assay: Anticancer activity against mouse 319N1 clone B cells assessed as reduction in cell viability measured after 72 hrs by celltiter-glo assay; format: functional, cell-based; outline: as §2
319N1 [19] = assay: as §5; format: functional, cell-based; outline: as §2
319N1 [20] = assay: Anticancer activity against mouse 319N1 clone D cells assessed as reduction in cell viability measured after 72 hrs by celltiter-glo assay; format: functional, cell-based; outline: as §2
319N1 [21] = assay: Anticancer activity against mouse 319N1 clone E cells assessed as reduction in cell viability measured after 72 hrs by celltiter-glo assay; format: functional, cell-based; outline: as §2

Sequence of Tubulin beta-3 chain (Homo sapiens) (Q13509 whole entry): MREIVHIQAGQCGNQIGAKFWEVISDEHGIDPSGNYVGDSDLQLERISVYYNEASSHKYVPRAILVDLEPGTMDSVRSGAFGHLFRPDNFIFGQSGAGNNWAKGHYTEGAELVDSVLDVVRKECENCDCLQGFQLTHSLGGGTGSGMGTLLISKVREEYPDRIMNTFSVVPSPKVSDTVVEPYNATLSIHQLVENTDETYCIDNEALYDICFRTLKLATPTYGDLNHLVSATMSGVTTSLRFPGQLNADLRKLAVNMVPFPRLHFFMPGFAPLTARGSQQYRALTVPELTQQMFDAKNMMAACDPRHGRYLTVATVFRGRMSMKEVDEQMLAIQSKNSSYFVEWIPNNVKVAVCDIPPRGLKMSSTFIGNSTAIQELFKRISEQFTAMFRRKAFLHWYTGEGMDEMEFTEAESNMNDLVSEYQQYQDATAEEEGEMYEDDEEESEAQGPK

SMILES: COc1cc2c(c(OC)c1OC)-c1ccc(OC)c(=O)cc1[C@@H](NC(C)=O)CC2
- inhibition (518T2 [1]): Dose-dependent effect
- Activity (518T2 [2]): Active

SMILES: Cc1ccc(N2CCN(C(=O)c3ccc(Cl)c([N+](=O)[O-])c3)CC2)c(C)c1
- IC50 [3]: 6.99 µM

SMILES: O=C(c1ccc(Cl)c([N+](=O)[O-])c1)N1CCN(c2cccc(Cl)c2)CC1
- IC50 [3]: 0.694 µM

SMILES: Cc1cccc(N2CCN(C(=O)c3ccc(Cl)c([N+](=O)[O-])c3)CC2)c1
- IC50 [3]: 1.42 µM
- beta-tubulin binding (probe competition, active/inactive) (518T2 [4]): Active

SMILES: O=C(c1cccc([N+](=O)[O-])c1)N1CCN(c2ccccc2)CC1
- Activity (319N1 [5]): inactive

SMILES: Cc1ccc(Cl)cc1N1CCN(C(=O)c2ccc([N+](=O)[O-])c(Cl)c2)CC1
- IC50 [3]: 4.68 µM

SMILES: COc1cccc(N2CCN(C(=O)c3ccc(Cl)c([N+](=O)[O-])c3)CC2)c1
- IC50 [3]: 1.56 µM
- beta-tubulin binding (probe competition, active/inactive) (518T2 [4]): Active

SMILES: Cc1ccc(Cl)cc1N1CCN(C(=O)c2cc(Cl)cc([N+](=O)[O-])c2)CC1
- IC50 [3]: 4.87 µM

SMILES: COc1ccc(N2CCN(C(=O)c3ccc(Cl)c([N+](=O)[O-])c3)CC2)cc1
- IC50 [3]: 40.3 µM

SMILES: C#CCOc1cccc(N2CCN(C(=O)c3ccc(C)c([N+](=O)[O-])c3)CC2)c1
- IC50 [3]: 13 µM
- Activity (518T2 [6]): inactive
- Activity (518T2 [7]): inactive

SMILES: Cc1ccc(C)c(N2CCN(C(=O)c3ccc(Cl)c([N+](=O)[O-])c3)CC2)c1
- IC50 [3]: 1.04 µM

SMILES: COc1cc(OC)cc(N2CCN(C(=O)c3ccc(C=O)c([N+](=O)[O-])c3)CC2)c1
- IC50 [3]: 0.127 µM
- Activity [8]: Dose-dependent effect
- Activity [9]: 0.67 um/min
- Activity [10]: 0.31 um/min
- Activity (Bos taurus [11]): Active

SMILES: Cc1ccc(Cl)cc1N1CCN(C(=O)c2ccc(Cl)cc2[N+](=O)[O-])CC1
- IC50 [3]: 17 µM

SMILES: Cc1ccc(Cl)cc1N1CCN(C(=O)c2ccc(Br)c([N+](=O)[O-])c2)CC1
- IC50 [3]: 0.055 µM
- beta-tubulin binding (probe competition, active/inactive) (518T2 [4]): Active
- Activity (518T2 [2]): Active
- Activity (Bos taurus [12]): 80%
- Activity [13]: inactive
- inhibition (518T2 [14]): inactive

SMILES: COC(=O)c1c(C)oc2ccc(NS(=O)(=O)c3ccc(Cl)c([N+](=O)[O-])c3)cc12
- IC50 [3]: 2.8 µM
- inhibition (518T2 [1]): Dose-dependent effect
- IC50 [15]: 7.57 µM

SMILES: COc1cc([C@@H]2c3cc4c(cc3[C@@H](O[C@@H]3O[C@@H]5CO[C@@H](C)O[C@H]5[C@H](O)[C@H]3O)[C@H]3COC(=O)[C@H]23)OCO4)cc(OC)c1O
- Activity (319N1 [16]): Active
- Activity (319N1 [17]): Active
- Activity (319N1 [18]): Active
- Activity (319N1 [19]): Active
- Activity (319N1 [20]): Active
- Activity (319N1 [21]): Active
